In one experiment the target is T1, GCase (Homo sapiens, UniProt P04062, R534H).
T1 sequence (P04062 40-536 R534H): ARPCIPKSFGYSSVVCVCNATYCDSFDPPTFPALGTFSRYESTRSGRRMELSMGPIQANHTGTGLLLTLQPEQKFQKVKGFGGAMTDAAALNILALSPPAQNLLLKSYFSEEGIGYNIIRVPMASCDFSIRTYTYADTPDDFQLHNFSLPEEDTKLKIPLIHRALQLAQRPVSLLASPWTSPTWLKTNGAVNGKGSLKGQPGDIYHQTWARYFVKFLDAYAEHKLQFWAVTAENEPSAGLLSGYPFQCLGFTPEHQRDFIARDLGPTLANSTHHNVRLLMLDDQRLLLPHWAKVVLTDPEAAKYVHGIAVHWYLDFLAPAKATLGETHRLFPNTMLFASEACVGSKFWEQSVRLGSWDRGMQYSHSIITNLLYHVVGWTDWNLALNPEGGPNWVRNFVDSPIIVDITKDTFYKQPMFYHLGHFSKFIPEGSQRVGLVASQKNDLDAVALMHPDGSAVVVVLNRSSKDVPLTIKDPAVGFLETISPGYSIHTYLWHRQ
The experiment in a line: Heat inactivation. The following applies: 50 °C, wild-type GCase. The experiment is classed as biochemical. Summed up:
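Human GCase (cerezyme) diluted 1/200–1/400 in 20 mM CP pH 5.5 with 0.2% TdC, with test compound (six concentrations) or DMSO. Split into two aliquots: one kept on ice, one heated at 50 °C for 20 min, then cooled on ice. Equilibrated 10 min at room temperature, then 0.8 mM MUGlc for 20 min. Remaining activity = heated/unheated ratio for the same compound.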

The target of another experiment is T2, human β-Gal (Homo sapiens, UniProt P16278).
T2 sequence (P16278 29-677): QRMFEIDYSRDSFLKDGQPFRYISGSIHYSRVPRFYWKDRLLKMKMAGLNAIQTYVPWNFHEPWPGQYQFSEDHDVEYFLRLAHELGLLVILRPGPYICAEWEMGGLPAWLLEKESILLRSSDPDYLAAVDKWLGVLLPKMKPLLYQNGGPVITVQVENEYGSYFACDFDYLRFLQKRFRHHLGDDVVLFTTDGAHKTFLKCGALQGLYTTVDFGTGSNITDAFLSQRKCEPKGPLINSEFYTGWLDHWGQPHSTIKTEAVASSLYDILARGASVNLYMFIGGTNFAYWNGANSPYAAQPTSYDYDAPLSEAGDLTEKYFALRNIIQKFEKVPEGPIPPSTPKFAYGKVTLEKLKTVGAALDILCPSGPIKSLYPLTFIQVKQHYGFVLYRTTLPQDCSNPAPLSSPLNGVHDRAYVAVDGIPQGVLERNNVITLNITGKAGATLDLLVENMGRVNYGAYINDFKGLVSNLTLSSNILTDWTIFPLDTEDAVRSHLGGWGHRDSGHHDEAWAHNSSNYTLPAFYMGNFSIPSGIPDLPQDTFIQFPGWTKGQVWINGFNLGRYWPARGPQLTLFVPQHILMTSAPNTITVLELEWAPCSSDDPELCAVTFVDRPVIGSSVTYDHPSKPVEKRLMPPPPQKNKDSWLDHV
In words: Glycosidase specificity: β-Gal inhibition. The experiment is classed as biochemical.

For experiment [1], the target named is T3, lysosomal GCase in N370S/N370S GD cells (Homo sapiens, UniProt P04062, N409S).
T3 sequence (P04062 40-536 N409S): T1 sequence (P04062 40-536 R534H) with N370S, H495R
The experiment in a line: Lysosome-enriched fraction. The experiment is classed as cell-based. The following applies: 12.5 μM, five days. Put shortly: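 N370S/N370S GD fibroblasts treated for five days with test compound (12.5 μM) or 0.1% DMSO. Labelled with iron-dextran colloid and lysosomes enriched by magnetic chromatography. Lysosomal GCase monitored with MUGlc. Fractions (1 μg) run on 10% SDS-PAGE and transferred to nitrocellulose. Probed with rabbit polyclonal anti-human GCase or mouse monoclonal Lamp-2 and developed by chemiluminescence.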

The target of the next experiment is T4, human Hex (Homo sapiens, UniProt P07686).
T4 sequence (P07686 122-556): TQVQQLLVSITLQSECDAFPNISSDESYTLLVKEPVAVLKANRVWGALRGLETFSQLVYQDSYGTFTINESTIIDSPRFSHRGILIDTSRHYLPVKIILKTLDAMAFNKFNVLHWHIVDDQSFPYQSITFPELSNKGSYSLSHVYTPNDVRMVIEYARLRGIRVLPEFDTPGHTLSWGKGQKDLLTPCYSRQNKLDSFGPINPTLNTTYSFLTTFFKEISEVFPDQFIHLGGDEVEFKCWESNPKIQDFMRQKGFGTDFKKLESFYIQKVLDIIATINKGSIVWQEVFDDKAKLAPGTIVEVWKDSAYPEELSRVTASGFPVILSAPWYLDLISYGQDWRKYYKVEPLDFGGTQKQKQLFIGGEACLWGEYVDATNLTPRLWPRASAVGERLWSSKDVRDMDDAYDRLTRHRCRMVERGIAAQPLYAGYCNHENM
The experiment in a line: Glycosidase specificity: Hex inhibition. Format: biochemical.

In another experiment the test system is almond β-Glc. In words: Glycosidase specificity: almond β-glucosidase inhibition. The experiment is classed as biochemical. Conditions: for IC50: pNPGlc (1.6 mM).
Another experiment deals with human α-Glc (Homo sapiens, UniProt P10253). The experiment in a line: Glycosidase specificity: α-Glc inhibition. Format: biochemical.

This is an account of results in publication PMC2910749 (Chembiochem : a European journal of chemical biology, 2008).

Substitutions are numbered along the chain they refer to.

A word on the IC50: it is the concentration that gives 50% inhibition. A higher IC50 goes with weaker potency. For the compound `O=C(Nc1ccncc1)c1ccc(Oc2cc(Cl)cc(Cl)c2)o1` [compound 2, 5-(3,5-dichlorophenoxy)-N-(4-pyridinyl)-2-furamide], the “effect on thermal denaturation of GCase” value on GCase was “attenuated thermal denaturation”. In addition, on human β-Gal, the IC50 is > 1150 µM and the “inhibition of β-Gal” value is reported as “no inhibition”. Besides, in experiment [1], the “increase of GCase levels in lysosomes” value is “more than twofold”. Moreover, the “inhibition of Hex” value against human Hex is listed as “no inhibition”. For the same compound, in the experiment on almond β-Glc, the “inhibition of almond enzyme” value was “virtually non-inhibitory” and the IC50 is > 1150 µM. Further, at human α-Glc, the 50% inhibitory concentration (IC50) was > 1150 µM and the “inhibition of α-Glc” value is on record as “no inhibition”.
Regarding `Cc1ccc(Sc2cccc3nc(N)nc(N)c23)cc1` [compound 1, 5-((4-methylphenyl)thio)quinazoline-2,4-diamine], on GCase, the “effect on thermal denaturation of GCase” value is “attenuated thermal denaturation”. Also, the half-inhibitory concentration (IC50) on human β-Gal came out at 570 µM; against almond β-Glc, 190 µM; on human α-Glc, 1300 µM. In addition, the “increase of GCase levels in lysosomes” value in experiment [1] is recorded as “more than twofold”. Besides, the “inhibition of Hex” value against human Hex is reported as “did not inhibit”. The “IC50 for almond β-glucosidase increased relative to human GCase” value at almond β-Glc was determined as 24 fold.
